This is one part of a sample in which hits are shown more often than they occur.
pCIP destab = compounds decreasing mouse p/CIP protein stability; Q05BA5; F442A p/CIP-EGFP cells, EGFP fluorescence, 16 h; decrease of EGFP signal, % at 10 µM; actives 0.01% (n = 290,000); AID 1984;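 active = EGFP signal decrease of at least 30% at 10 µM or well 3 SD below plate mean, unless failing retest; inactive = the rest, including hits failing retest or dose response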
XBP1 UPR activ = adaptive UPR (XBP1) activation; CHO-XBP1 luciferase reporter, IRE1-XBP1 UPR activation, luminescence; percent of tunicamycin response, DMSO as zero; activation, % at 20 µM; actives 0.33% (n = 330,000); AID 463104;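 active = versus positive control, 20 µM dose yields 30% or more activation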;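 also: 100% = tunicamycin at 10 µg/mL and 0% = DMSO only wells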
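Material – CHO cell line with stable XBP1 luciferase reporter · Buffer or medium – F12 plus 10% FBS · Compound – single point, 20 µM final compound, 1% DMSO · Schedule – 16-18 h cell attachment at 37 °C, then 6 h compound exposure · Signal – Steady-Glo luminescence read · Benchmarks – high control tunicamycin 10 µg/mL final, low control DMSO vehicle only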
Beta2AR agonist = human beta-2 adrenergic receptor agonism by FAP; P07550; Am2.2-beta2AR cells, FAP receptor internalization, flow cytometry; response, % (no concentration beside the values); actives 0.43% (n = 340,000); AID 504454;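 active = response above a set limit, near 3 SD of response in nonfluorescent compounds, cut at about 42% in these data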
UPR CHOP act = activators of apoptotic arm of unfolded protein response (CHOP); actives 0.34% (n = 330,000); AID 449763; activation, % at 10 µM; CHO-CHOP luciferase reporter, UPR activation, luminescence; percent of tunicamycin response over DMSO baseline;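 active = at 10 µM dose, activation of 40% or more, normalized to positive control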;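 also: 100% = tunicamycin at 10 µg/mL and 0% = DMSO alone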
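Material: CHO-CHOP cells, stable luciferase reporter of PERK-eIF2a-CHOP signalling; quantity: 500 reporter cells seeded per well; buffer or medium: F12 medium containing 10% fetal bovine serum; compound: one dose, 10 µM in 0.5% DMSO; incubation: 6 h compound treatment, 37 °C; measured by: Steady-Glo luciferase luminescence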
CHOP inh = inhibitors of CHOP induction in ER stress response | CHO-K1 CHOP-promoter luciferase, tunicamycin-induced, 15-18 h | inhibition, % at 10 µM | actives 3.8% (n = 220,000) | AID 2732;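 active = compounds that reduced the stress-induced luciferase reporter signal by more than about 70% of percent inhibition, limit read from the data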;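 also: 0% = tunicamycin plus vehicle and 100% = wells without tunicamycin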
Dynein cargo inh = dynein cargo transport inhibition; z-score, hits read low; 3617.4 mouse cells, GR-EGFP nuclear translocation imaging; test concentration mostly 20 µM; stimulated with dexamethasone, 1 µM; stronger effect = lower value; actives 0.47% (n = 220,000); AID 1381;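 active = plate z-score of nuclear minus cytoplasmic receptor signal below a set negative limit, without overly bright fluorescence or cell loss, cut at about -3.5 in these data, passing the limit was not always enough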;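 also: z-score of nuclear minus cytoplasmic ring GR-EGFP intensity difference per well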
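Buffer or medium: Induction medium lacking tetracycline, stripped serum | Also added: Dexamethasone agonist, 1.0 µM final, for 30 min | Timing: 48 h induction, 1 h compound, 30 min dex at 37 °C | Detection: Formaldehyde fixation, Hoechst nuclear stain, 10x automated fluorescence imaging | Measure: Nuclear versus cytoplasmic GR-EGFP signal, averaged per well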
CHOP confirm = confirmation of CHOP induction inhibitors. actives 45% (n = 2,100). shares compounds with CHOP inh. AID 504437. inhibition, % at 10 µM. CHO-CHOP promoter luciferase reporter, tunicamycin-induced, luminescence;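 active = mean of three repeat readings of reporter signal inhibition above a set limit, cut at about 70% in these data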;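 also: 0% = tunicamycin plus vehicle and 100% = wells lacking tunicamycin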
The depositor's hits bear a star; x = no result shown.

SMILES | pCIP destab | XBP1 UPR activ | Beta2AR agonist | UPR CHOP act | CHOP inh | Dynein cargo inh | CHOP confirm
Oc1cccc(/C=N/N(Cc2ccccc2)c2ccccc2)c1 | 18.2 | -0.8 | 1.5 | -2.7 | 56.1 | 0.206 | x
N#CC1=C(N)C(C#N)(C#N)C(c2cccnc2)C2CC(c3ccccc3)CC=C12 (stereo unspecified) | -14.0 | -4.3 | 37.0 | 0.3 | 96.3* | -2.02 | 32.7
O=C(COc1ccc(Cl)cc1[N+](=O)[O-])NC1CCCCC1 | 0.4 | 3.5 | -9.7 | 5.8 | -3.9 | -0.884 | x
O=[N+]([O-])c1ccc(Sc2nnnn2-c2ccccc2)c(Cl)c1 | -0.7 | 0.1 | -4.0 | -1.0 | -19.8 | -0.33 | x
Cc1[nH]c2ccccc2c1/C=N/NC(=O)C1CC1(c1ccccc1)c1ccccc1 (stereo unspecified) | -2.8 | 4.8 | 4.2 | 2.3 | 106.1* | -0.932 | 100.9*
Cc1ccc(C(=O)N/C(=C\c2cccc([N+](=O)[O-])c2)C(=O)NC(Cc2ccccc2)C(=O)O)cc1 (stereo unspecified) | 1.7 | -3.5 | -1.1 | 1.7 | x | x | x
CSCCC(NS(=O)(=O)c1ccc(Cl)cc1)C(=O)OCc1cccc(Cl)c1 (stereo unspecified) | 0.5 | -0.2 | 0.9 | 0.7 | 105.7* | 0.144 | 68.5
CC(=O)Nc1ccc(NC(=O)c2c(C)nn(Cc3ccccc3Cl)c2C)cc1 | -9.6 | -2.3 | 0.9 | 0.6 | x | x | x
CCCCCc1cc(=O)oc2c(C(CCN3CCCCC3)c3cc(OC)c(OC)c(OC)c3)c(OC)cc(OC)c12 (stereo unspecified) | -10.8 | 1.4 | 21.4 | 6.9 | 104.7* | -6.45 | 52.8
Cc1nc(CC(=O)c2ccc(O)c(C)c2O)cs1 | -4.5 | -0.5 | 4.1 | 13.6 | 5.6 | 3.17 | x
COc1ccc(-c2nc3ccc(N4CCCC4)cc3c(=O)[nH]2)cc1OC | -19.7 | 7.3 | -15.4 | 3.0 | 103.0* | -0.643 | 15.7
COc1ccccc1CNC(=O)c1c(N)n(CCCN2CCOCC2)c2nc3ccccc3nc12 | -13.8 | x | 26.1 | x | 96.4* | -0.0971 | 40.3
CCCc1ccc(OC(=O)c2cccs2)cc1 | 9.3 | -0.1 | 1.3 | 1.6 | -0.1 | 0.145 | x
CCN(CCCn1c(SCC#N)nc2ccccc2c1=O)c1ccccc1 | -12.2 | 2.6 | -15.1 | -1.4 | 67.4 | 1.53 | x
CCCCCOC(=O)Nc1ccc(S(=O)(=O)Nc2cccc([N+](=O)[O-])c2)cc1 | 9.9 | -0.2 | 2.4 | 1.7 | 108.9* | 0.131 | 26.6
CCOC(=O)C1(Cc2ccc(OC)cc2)CCN(C(=O)C2=CCCC2)CC1 | 2.1 | 2.1 | -6.2 | 1.1 | 102.5* | 2.37 | 13.7
CC1=NN(c2nc(-c3ccc(C)cc3)cs2)C(=O)C1N=Nc1ccccc1O (stereo unspecified) | -14.1 | 0.6 | 26.2 | 1.8 | 106.5* | 0.592 | 76.8*
COc1ccc(CNc2oc(-c3cccc4ccccc34)nc2C#N)cc1 | -6.4 | 0.4 | 3.7 | -2.3 | 96.6* | -0.818 | 97.6*
CCn1c(C)nc2cc(-c3nnc(-c4c(-c5ccccc5)noc4C)o3)ccc21 | -1.8 | 16.8 | -6.4 | 5.7 | 101.5* | 2.25 | 85.2*
Cc1ccc2nc(-c3ccc(NC(=O)CCN4C(=O)c5ccccc5C4=O)cc3)sc2c1 | -8.6 | 4.0 | 14.7 | 3.8 | 45.1 | 0.232 | x
O=C(CSc1nc2c(cnn2-c2ccccc2)c(=O)[nH]1)N1CCOCC1 | 1.5 | 0.8 | -0.6 | -0.4 | -6.0 | -0.194 | x
O=C(Nc1ccc(Cl)cc1)Nc1ccc(N2CCCC2)c(S(=O)(=O)Nc2ccccc2Cl)c1 | -11.2 | 11.1 | 16.8 | 16.0 | 99.5* | -0.337 | 73.2*
CCCC(=O)Nc1nc(C)c(-c2csc(Nc3cc(OC)ccc3OC)n2)s1 | 2.8 | 2.9 | 9.9 | 2.2 | 50.9 | 1.09 | x
COc1ccc(NCc2cc3cc(OC)ccc3[nH]c2=O)cc1 | -17.2 | 1.2 | 0.4 | 0.6 | -63.8 | -0.148 | x
CCn1c(-c2csc3c2CCCC3)n[nH]c1=S | -5.2 | -1.5 | -9.1 | 0.5 | 13.8 | -0.0469 | x
Oc1ccc(N=Nc2cccc(C(F)(F)F)c2)cc1C=Nc1ccc(N2CCOCC2)cc1 | -17.8 | 2.0 | 21.1 | 5.2 | 104.0* | 2.87 | 73.0*

Bioassay records (PubChem)
